≈ marks a conversion by molar mass, not a printed value. Calls of active or inactive are those of the source. The rule behind the calls is not given here. Some results are limits rather than exact numbers.

The target in series [1] is T1, Cytochrome b-c1 complex subunit 7 (Homo sapiens, UniProt P14927).
T1 sequence (P14927 whole entry): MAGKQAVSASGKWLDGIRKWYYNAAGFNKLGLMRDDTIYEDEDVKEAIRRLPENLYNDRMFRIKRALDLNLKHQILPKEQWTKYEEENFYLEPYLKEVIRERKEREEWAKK
As to the kind of experiment: Modulation of UQCRB in human HepG2 cells assessed as inhibition of HIF-1alpha for 4 hrs under 1%O2 by Western blot analysis. Type of series: cell-based. In short, it runs like this:
(§1)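 HepG2 cells pretreated with compound for 30 min, then exposed to 1% O₂ for 4 h. HIF-1α and tubulin measured by Western blot and quantified by densitometry.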
(Immunoblotting shows a protein as a band on a membrane.)

The subject of series [2] is HUVEC. As to the kind of experiment: Toxicity in HUVEC assessed as reduction in cell viability by trypan blue staining method. Type of series: cell-based. The note with it: human. In short, it runs like this: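 HUVECs tested by trypan blue staining, run in parallel with the VEGF-stimulated invasion and tube formation assays at the same concentrations.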
Series [3] in a line: Thermodynamic solubility in H2O by HPLC. Type of series: physicochemical. The note with it: water; read-out: Therm_solubility.
For series [4], the system named is HepG2. As to the kind of experiment: Cytotoxicity against human HepG2 cells assessed as effect on cell viability at 1 to 20 uM after 72 hrs by MTT assay. Type of series: cell-based. The note with it: hepg2, 72 h. In general terms: Tetrazolium dyes change colour on reduction, which living cells bring about.
Series [5] is described as follows: Thermodynamic solubility in PBS by HPLC. The note with it: read-out: Therm_solubility. In kind it is physicochemical.
Series [6] deals with Chorioallantoic membrane. As to the kind of experiment: Toxicity in chicken chorioallantoic membrane assessed as induction of rupture of pre-existing vessels. The note with it: in vivo. Type of series: cell membranes, Gallus gallus.
In series [7] the test system is Chorioallantoic membrane. As to the kind of experiment: Antiangiogenic activity in chicken chorioallantoic membrane assessed as inhibition of blood vessel formation (reference value: 23%). Type of series: functional, cell membranes. The settings on record: Gallus gallus, dose or concentration not given here. The essentials: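 Fertilized chick eggs held at 37 °C in a humidified incubator; about 2 mL albumin withdrawn on day 3. Compound-loaded Thermanox coverslips placed on the CAM of 4.5-day embryos; retinoic acid served as positive control. Result given as percent positive eggs of eggs tested.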

The target of series [8] is T2, Cytochrome b-c1 complex subunit 7 (Homo sapiens) (UniProt P14927).
T2 sequence (whole entry): T1 sequence (P14927 whole entry)
As to the kind of experiment: Displacement of biotin-labeled terpestacin from UQCRB (unknown origin) by surface plasmon resonance. The settings on record: concentration not given here. The essentials:
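Biotin (control) and biotinylated terpestacin immobilized on a streptavidin sensor chip. Competitor (25 μM) incubated with purified UQCRB (25 μM) in pH 7.4 buffer (10 mM HEPES, 150 mM NaCl, 3 mM EDTA). Complexes injected at 30 μL/min; chip regenerated with 50 mM NaOH. Binding taken as resonance on biotinylated terpestacin minus resonance on biotin.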
For orientation: SPR reads the build-up and loss of mass on a sensor chip optically.

Series [9] relates to U-87MG ATCC. As to the kind of experiment: Antitumor activity against human U87MG cells implanted into Balb C mouse assessed as CD31 expression in tumor at 20 mg/kg, ip every other day measured on day 18 by immunohistochemical staining. Set-up: dose 20 mg/kg. Type of series: functional, organism-based. In short, it runs like this:
(§2)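 Paraffin tumor sections (4 μm) incubated overnight at 4 °C with anti-CD31, anti-HIF-1α or anti-VEGF antibodies. Then FITC- or Alexa-conjugated secondary antibodies for 45 min at room temperature, with DAPI counterstain.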

The test system of series [10] is HUVEC. As to the kind of experiment: Antiangiogenic activity in HUVEC assessed as inhibition of VEGF-induced tube formation by optical microscopy. In kind it is functional, cell-based. The note with it: Homo sapiens. The essentials: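 Serum-starved HUVECs on Matrigel, VEGF-stimulated with or without compound. Connected cells counted in random fields at 100× and divided by total cells in the same field. Basal tube formation in serum-free medium normalized to 100%. Mean ± SE of three independent experiments.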

Series [11] addresses T2, Cytochrome b-c1 complex subunit 7 (Homo sapiens). As to the kind of experiment: Modulation of UQCRB in human HepG2 cells assessed as inhibition of HIF-1alpha accumulation at 1 to 10 uM for 4 hrs under 1%O2 by Western blot analysis. In kind it is cell-based. The essentials:
as §1

Series [12] has as its system HUVEC. As to the kind of experiment: Antiangiogenic activity in HUVEC assessed as inhibition of VEGF-induced invasion by Transwell chyamber system. Type of series: functional, cell-based. The note with it: Homo sapiens. In short, it runs like this:
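HUVECs serum-starved, then stimulated with VEGF with or without compound. Invasion measured in Transwell chambers with 8.0 μm pore polycarbonate filter inserts; invaded cells counted by light microscope at 100×. Basal invasiveness of HUVECs in serum-free medium normalized to 100%. Mean ± SE of three independent experiments.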

Series [13] concerns U-87MG ATCC. As to the kind of experiment: Antitumor activity against human U87MG cells implanted into Balb C mouse assessed as decrease in microvessel density at 20 mg/kg, ip every other day measured on day 18. In kind it is functional, organism-based. More on the design: dose 20 mg/kg.
The test system of series [14] is U-87MG ATCC. As to the kind of experiment: Antitumor activity against human U87MG cells implanted into Balb C mouse assessed as VEGF expression in tumor at 20 mg/kg, ip every other day measured on day 18 by immunohistochemical staining. More on the design: dose 20 mg/kg. Type of series: functional, organism-based. The essentials:
as §2

For series [15], the system named is U-87MG ATCC. As to the kind of experiment: Antitumor activity against human U87MG cells implanted into Balb C mouse assessed as inhibition of tumor growth at 20 mg/kg, ip every other day measured on day 18. Set-up: dose 20 mg/kg. Type of series: functional, organism-based. In short, it runs like this: (§3)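 Female athymic Balb C nu/nu mice, 4 weeks old, implanted subcutaneously in the dorsal flank with 5 × 10⁶ U87MG cells in PBS/Matrigel (1:1). At palpable tumors (50−100 mm³), randomized into two groups (n = 8). Dosed intraperitoneally with vehicle or 20 mg/kg every other day. Tumor volume and body weight followed over 17 days.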

Series [16] has as its target T2, Cytochrome b-c1 complex subunit 7 (Homo sapiens). As to the kind of experiment: Binding affinity to UQCRB in human HepG2 cells assessed as inhibition of hypoxia-induced mitochondrial ROS generation under 1%O2 for 10 mins after 30 mins by MitoSOX Red fluorescence assay. Type of series: cell-based. In short, it runs like this:
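HepG2 cells pretreated with compound for 30 min, then held at 1% O₂ for 10 min. Loaded with MitoSOX Red (5 μM) for 10 min, lysed and centrifuged. Fluorescence of protein-normalized supernatant read at ex 510 / em 580 nm. Mean ± SE of three independent experiments.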

Series [17] has as its system U-87MG ATCC. As to the kind of experiment: Antitumor activity against human U87MG cells implanted into Balb C mouse assessed as HIF1alpha expression in tumor at 20 mg/kg, ip every other day measured on day 18 by immunohistochemical staining. Type of series: functional, organism-based. Set-up: dose 20 mg/kg. In short, it runs like this:
as §2

Series [18] deals with HepG2. As to the kind of experiment: Inhibition of hypoxia-induced VEGF expression in human HepG2 cells at 1 to 5 uM for 30 mins followed by 1%O2 for 16 hrs by ELISA. Type of series: functional, cell-based. The essentials: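 HepG2 cells pretreated with compound for 30 min, then exposed to 1% O₂ for 16 h. VEGF protein in culture supernatant measured by VEGF-specific ELISA. Mean ± SE of three independent experiments.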

The nature of series [19]: Antitumor activity against human U87MG cells assessed as inhibition of cell growth after 72 hrs by MTT assay. The note with it: U-87 MG. In kind it is functional, cell-based, U-87MG ATCC.
The test system of the next series is Mus musculus. As to the kind of experiment: Toxicity in human U87MG cells implanted into Balb C mouse assessed as body weight loss at 20 mg/kg, ip every other day measured on day 18. Type of series: organism-based, U-87MG ATCC. Set-up: dose 20 mg/kg, route intraperitoneal. The note with it: in vivo. The essentials: as §3

With `CC(C)(C)c1ccc(S(=O)(=O)Nc2ccc(O)c3ccccc23)cc1`, in series [1], the IC50 was greater than 20 µM.
As to `O=S(=O)(Nc1ccc(O)cc1)c1ccc(-c2ccccc2)cc1` [listing 1 of 2 here], the IC50 in series [1] turned out to be 2.5 µM. The Activity entry in the series with HUVEC [2], in the series with HepG2 [4] and in the series on Chorioallantoic membrane [6] was “Non-toxic” in each case. In addition, the solubility thermodynamic in [3] and in series [5] was less than 2.06 µg/mL in each case.
Consider `O=S(=O)(Nc1ccc(O)cc1)c1ccc(-c2ccccc2)cc1` [listing 2 of 2 here], for which the inhibition in the series with Chorioallantoic membrane [7] is 69%; in series [8], 40%; in the series on HUVEC [10] it was “Dose-dependent effect”; in the series with HUVEC [12], “Dose-dependent effect”; in series [16] it was “Dose-dependent effect”. Further, the inhibition entry (with U-87MG ATCC [9]; in series [11]; in the series with U-87MG ATCC [13]; in the series on U-87MG ATCC [14]; with U-87MG ATCC [15]; with U-87MG ATCC [17]) was “Active” throughout. For the same compound, the inhibition entry in the series with HepG2 [18] was “Active”.
Turning to `CCc1ccc(S(=O)(=O)Nc2ccc(O)cc2)cc1`, in series [1], the IC50 was greater than 20 µM.
On to `O=S(=O)(Nc1cccc2c(O)cccc12)c1ccc(-c2ccccc2)cc1`, for which the IC50 in series [1] is greater than 20 µM.
In the case of `O=S(=O)(Nc1ccc([O-])cc1)c1ccc(-c2ccccc2)cc1.[K+]`, the IC50 is 5 µM in series [1] and 12.5 µM in series [19]. For the same compound, the solubility thermodynamic in [3] was greater than 500 µg/mL; in series [5], 108 µg/mL. The Activity entry with Mus musculus is “Non-toxic”.
With `CC(C)(C)c1ccc(S(=O)(=O)Nc2ccc(O)cc2)cc1`, the IC50 in series [1] came out at 5 µM. The inhibition is 65% in the series with Chorioallantoic membrane [7]; 40% in series [8]; “Dose-dependent effect” in the series on HUVEC [10]; “Dose-dependent effect” in the series on HUVEC [12]; “Dose-dependent effect” in [16]. For the same compound, the Activity entry with HUVEC [2], in the series with HepG2 [4] and in the series on Chorioallantoic membrane [6] was “Non-toxic” throughout. In addition, the inhibition entry (in series [11]; in the series on HepG2 [18]) was “Active” each time. In addition, the solubility thermodynamic in [5] was found to be 26.7 µg/mL (≈ 87.6 µM).
Take `O=S(=O)(Nc1ccc(O)c2ccccc12)c1ccc(-c2ccccc2)cc1`: the concentration for half-maximal inhibition (IC50) in series [1] was greater than 20 µM.
Consider `CC1=C(/C=C/C(C)=C/C=C/C(C)=C/C(=O)O)C(C)(C)CCC1`, for which the inhibition in the series on Chorioallantoic membrane [7] was 67%.
`O=S(=O)(Nc1ccc(O)c(F)c1)c1ccc(-c2ccccc2)cc1`: the IC50 in [1] is greater than 20 µM.
On to `O=S(=O)(Nc1cccc2ccc(O)cc12)c1ccc(-c2ccccc2)cc1`, for which, in series [1], the half-maximal inhibitory concentration (IC50) is greater than 20 µM.
Take `O=S(=O)(Nc1ccc(O)c2ncccc12)c1ccc(-c2ccccc2)cc1`: in [1], the half-maximal inhibitory concentration (IC50) was 20 µM. For the same compound, the solubility thermodynamic in [5] stood at 7.26 µg/mL (≈ 19.3 µM).
Take `O=S(=O)(Nc1ccc(O)cc1)c1cccc2cccnc12`: the IC50 in series [1] is greater than 20 µM.
Still for that read-out and setting: under `O=C(O)c1cc(NS(=O)(=O)c2ccc(-c3ccccc3)cc2)ccc1O` stands greater than 20 µM.
`CC(C)(C)c1ccc(S(=O)(=O)Nc2cccc(O)c2)cc1`: in series [1], the IC50 came to 8 µM.
Turning to `O=S(=O)(Nc1ccc(O)cc1)c1ccc2ccccc2c1`, the IC50 in series [1] is greater than 20 µM.
`O=S(=O)(Nc1ccc(O)c(Cl)c1)c1ccc(-c2ccccc2)cc1`: the concentration for half-maximal inhibition (IC50) in [1] was greater than 20 µM.
Regarding `CC(C)(C)c1ccc(S(=O)(=O)Nc2ccc(O)c3ncccc23)cc1`, the half-inhibitory concentration (IC50) in [1] came to 20 µM. In addition, the solubility thermodynamic in series [5] came out at 12.8 µg/mL (≈ 36 µM).
With `Cc1ccc(S(=O)(=O)Nc2ccc(O)cc2)cc1`, the IC50 in [1] is greater than 20 µM.
Consider `CC(C)(C)c1ccc(S(=O)(=O)Nc2ccccc2O)cc1`, for which the IC50 in [1] is 8 µM.

A word on the IC50: it is the point on the concentration scale where inhibition reaches its midpoint. The inhibition is the change of the read-out against control, counted positive when it falls.

These data come from ChEMBL document CHEMBL3351356, “Development of a novel class of mitochondrial ubiquinol-cytochrome c reductase binding protein (UQCRB) modulators as promising antiangiogenic leads” (J Med Chem, 2014).
